Results from ChEMBL document CHEMBL1687915, “Synthesis and biological evaluation of analogues of AKT (protein kinase B) inhibitor-IV” (J Med Chem, 2011).
Calls of active or inactive are those of the source. No cut-off for these calls is given here.

Tests used:
[1] = Antiviral activity against Parainfluenza virus 5 expressing renilla luciferase infected in HeLa cells assessed as inhibition viral replication by luciferase based reporter gene assay; type: functional, cell-based
Procedure, shortened: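 HeLa cells infected with 1 MOI of recombinant PIV5 carrying renilla luciferase between the HN and L genes, then incubated with compound. Cells harvested 1 day post infection and assayed for renilla luciferase. Screened first as singletons at 1 μM, then at 0.5 μM. IC50 taken from dose-response curves, at least triplicate.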

[2] = Cytotoxicity in human NHBE cells assessed as luciferase activity after 40 hrs by CellTiter-Glo luminescent cell viability assay; type: cell-based
Procedure, shortened: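 NHBE cells (passage 2, 2×10⁴ cells/cm²) grown on collagen-coated Transwell inserts, submerged for 5–7 days, then at air-liquid interface for a further 28 days (35 days total). Exposed to compound over a dose range, then viability read after 40 h as cellular ATP by CellTiter-Glo firefly luciferase. Triplicate or more.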

[3] = tested on: Mycolicibacterium fortuitum; experiment: Antibacterial activity against 0.5 uM compound pretreated Mycobacterium fortuitum infected in human HeLa cells assessed as inhibition of bacterial replication; type: functional, organism-based
Procedure, shortened: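 HeLa cells seeded at 5×10^5/well in EMEM with 10% FBS overnight, 37 °C, 5% CO₂. Washed free of antibiotics, then infected with washed M. fortuitum in uptake buffer at MOI 5 for 24 h. After a warm DMEM wash, compound added at 0.5 μM in HeLa medium, with Triton X-100 (1%) and 0.1% DMSO controls. After 24 h more, cells lysed and plated for CFU on 7H11 agar. At least triplicate.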

HeLa = experiment: Cytotoxicity in human HeLa cells assessed as luciferase activity after 24 hrs by CellTiter-Glo luminescent cell viability assay; type: functional, cell-based
Procedure, shortened: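 Viability of HeLa cells measured after 24 h of compound exposure by cellular ATP (firefly luciferase, CellTiter-Glo) over a dose-response range. IC50 derived from the curves, triplicate or more.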

[4] = Inhibition of AKT -mediated FOXO1a nuclear export in human 786-O cells; type: cell-based
[5] = Antiproliferative activity against human 786-O cells; type: functional, cell-based; details: 786-0
[6] = Mammalian orthorubulavirus 5, HeLa, read-out: IC50
[7] = Homo sapiens, NHBE, 40 h, read-out: IC50
[8] = Homo sapiens, HeLa, 24 h, read-out: IC50

| IC50 [1, 6] [nM] | IC50 ([1]; hela) | IC50 [4] [nM] | SMILES | IC50 [2, 7] [nM] | IC50 ([2]; nhbe) | Activity [3] | IC50 (HeLa; [8]) [nM] | IC50 (HeLa; hela) | IC50 [5] [nM] |
| --- | --- | --- | --- | --- | --- | --- | --- | --- | --- |
| 250 | Dose-dependent effect |  | CCCCCCCCCCCC[n+]1c(/C=C/N(C)c2ccccc2)n(-c2ccccc2)c2ccc(-c3nc4ccccc4s3)cc21.[I-] | > 5000 | Dose-dependent effect | inactive | 440 | Dose-dependent effect |  |
| 520 | Dose-dependent effect | 625 | CC[n+]1c(/C=C/N(C)c2ccccc2)n(-c2ccccc2)c2ccc(-c3nc4ccccc4s3)cc21 | 3180 | Dose-dependent effect | inactive | 670 | Dose-dependent effect | < 1250 |
| 590 | Dose-dependent effect |  | CN(/C=C/c1n(-c2ccccc2)c2ccc(-c3nc4ccccc4s3)cc2[n+]1CCc1ccccc1)c1ccccc1.[I-] | 5000 | Dose-dependent effect | inactive | 620 | Dose-dependent effect |  |
| 410 | Dose-dependent effect |  | CCCCCC[n+]1c(/C=C/N(C)c2ccccc2)n(-c2ccccc2)c2ccc(-c3nc4ccccc4s3)cc21.[I-] | > 5000 | Dose-dependent effect | inactive | 420 | Dose-dependent effect |  |
